Source: ChEMBL document CHEMBL1255501, “Heteroresistance of Cryptococcus gattii to fluconazole” (2010)

How the values were obtained:
[1] = test system: Cryptococcus bacillisporus; assay: Antimicrobial activity against Cryptococcus gattii serotype C isolate NIH191 assessed as heteroresistant isolates at 4 ug/ml; type: functional
In short: (§1)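 Population analysis: saline cell suspensions (1 × 103 to 4 × 10^3 CFU/ml) plated on plain YPD agar or YPD agar with various fluconazole concentrations; growth recorded after 72 h at 30°C; percentage of resistant subpopulation at each drug level calculated relative to drug-free plate growth.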

[2] = test system: Cryptococcus gattii species complex; assay: Antimicrobial activity against Cryptococcus gattii serotype B isolate NIH198 assessed as heteroresistant isolates at 8 ug/ml; type: functional, Cryptococcus bacillisporus
In short: (§2)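 Population analysis: cells suspended in sterile saline at 1 × 10³ to 4 × 10³ CFU/ml and plated on plain YPD agar or YPD agar with various fluconazole concentrations. Plates incubated at 30°C for 72 h. The resistant subpopulation at each concentration is recorded as a percentage of the population.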

[3] = test system: Cryptococcus gattii species complex; assay: Antimicrobial activity against Cryptococcus gattii serotype C isolate H0058-1-1941 assessed as concentration required for heteroresistance; type: functional, Cryptococcus bacillisporus
[4] = test system: Cryptococcus gattii species complex; assay: Antimicrobial activity against Cryptococcus gattii serotype C isolate H0058-1-1941 assessed as heteroresistant isolates at 16 ug/ml; type: functional, Cryptococcus bacillisporus; in short: as §1
[5] = test system: Cryptococcus gattii species complex; assay: Antimicrobial activity against Cryptococcus gattii serotype C isolate NIH113 assessed as heteroresistant isolates at 8 ug/ml; type: functional, Cryptococcus bacillisporus; in short: as §1
[6] = test system: Cryptococcus gattii species complex; assay: Antimicrobial activity against Cryptococcus gattii serotype C isolate NIH34 assessed as heteroresistant isolates at 16 ug/ml; type: functional, Cryptococcus bacillisporus
In short: (§3)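 Cell suspensions of 1 × 10^3 to 4 × 10^3 CFU/ml were made in sterile saline and plated on plain YPD agar or YPD agar with various fluconazole concentrations. Plates were incubated at 30°C for 72 h, and the percentage of resistant subpopulation emerging was recorded.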

[7] = test system: Cryptococcus gattii species complex; assay: Antimicrobial activity against Cryptococcus gattii serotype B isolate B5763 assessed as heteroresistant isolates at 8 ug/ml; type: functional, Cryptococcus bacillisporus; in short: as §2
[8] = test system: Cryptococcus gattii species complex; assay: Antimicrobial activity against Cryptococcus gattii serotype C isolate H0058-1-1875 assessed as concentration required for heteroresistance; type: functional, Cryptococcus bacillisporus
[9] = test system: Cryptococcus gattii species complex; assay: Antimicrobial activity against Cryptococcus gattii serotype B isolate NIH286 assessed as heteroresistant isolates at 4 ug/ml; type: functional, Cryptococcus bacillisporus; in short: as §2
[10] = test system: Cryptococcus gattii species complex; assay: Antimicrobial activity against Cryptococcus gattii serotype C isolate H0058-1-1686 assessed as heteroresistant isolates at 16 ug/ml; type: functional, Cryptococcus bacillisporus; in short: as §1
[11] = test system: Cryptococcus gattii species complex; assay: Antimicrobial activity against Cryptococcus gattii serotype B isolate B5788 assessed as concentration required for heteroresistance; type: functional, Cryptococcus bacillisporus
In short: (§4)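 Fluconazole spot test: 10-fold serial dilutions of each single-colony-purified strain spotted on YPD agar alone and YPD agar with fluconazole at 4 to 128 μg/ml. The level of heteroresistance to fluconazole (LHF) is the lowest drug concentration at which minor resistant subpopulations emerge within the spot.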

[12] = test system: Cryptococcus gattii species complex; assay: Antimicrobial activity against Cryptococcus gattii serotype C isolate NIH917 assessed as concentration required for heteroresistance; type: functional, Cryptococcus bacillisporus
In short: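 […] on YPD agar at 4 to 128 μg/ml. The lowest drug concentration at which minor resistant subpopulations emerged within the patch was scored as the strain's level of heteroresistance.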

[13] = test system: Cryptococcus gattii species complex; assay: Antimicrobial activity against Cryptococcus gattii serotype C isolate H0058-1-78 assessed as heteroresistant isolates at 32 ug/ml; type: functional, Cryptococcus bacillisporus; in short: as §1
[14] = test system: Cryptococcus gattii species complex; assay: Antimicrobial activity against Cryptococcus gattii serotype B isolate NIH189 assessed as heteroresistant isolates at 2 ug/ml; type: functional, Cryptococcus bacillisporus; in short: as §2
[15] = test system: Cryptococcus gattii species complex; assay: Antimicrobial activity against Cryptococcus gattii serotype B isolate RB-14 assessed as concentration required for heteroresistance; type: functional, Cryptococcus bacillisporus
[16] = test system: Cryptococcus gattii species complex; assay: Antimicrobial activity against Cryptococcus gattii serotype B isolate RB-11 assessed as concentration required for heteroresistance; type: functional, Cryptococcus bacillisporus
[17] = test system: Cryptococcus gattii species complex; assay: Antimicrobial activity against Cryptococcus gattii serotype B isolate NIH76 assessed as concentration required for heteroresistance; type: functional, Cryptococcus bacillisporus; in short: as §4
[18] = test system: Cryptococcus gattii species complex; assay: Antimicrobial activity against Cryptococcus gattii serotype B isolate B5765 assessed as heteroresistant isolates at 2 ug/ml; type: functional, Cryptococcus bacillisporus; in short: as §2
[19] = test system: Cryptococcus gattii species complex; assay: Antimicrobial activity against Cryptococcus gattii serotype B isolate NIH198 assessed as heteroresistant isolates at 16 ug/ml; type: functional, Cryptococcus bacillisporus; in short: as §2
[20] = test system: Cryptococcus bacillisporus; assay: Antimicrobial activity against Cryptococcus gattii serotype C isolate NIH191 assessed as heteroresistant isolates at 2 ug/ml; type: functional; in short: as §1
[21] = test system: Cryptococcus gattii species complex; assay: Antimicrobial activity against Cryptococcus gattii serotype B isolate NIH189 assessed as concentration required for heteroresistance; type: functional, Cryptococcus bacillisporus; in short: as §4
[22] = test system: Cryptococcus deuterogattii; assay: Antimicrobial activity against Cryptococcus gattii serotype B isolate NIH444 assessed as heteroresistant isolates at 16 ug/ml; type: functional, Cryptococcus bacillisporus; in short: as §2
[23] = test system: Cryptococcus gattii species complex; assay: Antimicrobial activity against Cryptococcus gattii serotype C isolate H0058-1-818 assessed as concentration required for heteroresistance; type: functional, Cryptococcus bacillisporus
[24] = test system: Cryptococcus gattii species complex; assay: Antimicrobial activity against Cryptococcus gattii serotype C isolate NIH298 assessed as heteroresistant isolates at 8 ug/ml; type: functional, Cryptococcus bacillisporus; in short: as §3
[25] = test system: Cryptococcus gattii species complex; assay: Antimicrobial activity against Cryptococcus gattii serotype B isolate NIH190 assessed as heteroresistant isolates at 4 ug/ml; type: functional, Cryptococcus bacillisporus; in short: as §2
[26] = test system: Cryptococcus bacillisporus; assay: Antimicrobial activity against Cryptococcus gattii serotype C isolate NIH191 assessed as heteroresistant isolates at 16 ug/ml; type: functional; in short: as §1

For `OC(Cn1cncn1)(Cn1cncn1)c1ccc(F)cc1F` [FLUCONAZOLE], the Activity [1] was 100%, the Activity [2] was 100% and the Activity [3] was 32 µg/mL. It also gave an Activity [4] of 100%, an Activity [5] of 100% and an Activity [6] of 0.22%. For the same molecule, the Activity [7] was 0.03%, the Activity [8] was 32 µg/mL and the Activity [9] was 100%. The Activity [10] was 100%, the Activity [11] was 8 µg/mL and the Activity [12] was 32 µg/mL. It also gave an Activity [13] of 2.3%, an Activity [14] of 100% and an Activity [15] of 32 µg/mL. It also gave an Activity [16] of 32 µg/mL, an Activity [17] of 32 µg/mL and an Activity [18] of 100%. It also gave an Activity [19] of 1.9%, an Activity [20] of 100% and an Activity [21] of 16 µg/mL. The Activity [22] was 100%, the Activity [23] was 32 µg/mL and the Activity [24] was 100%. For the same molecule, the Activity [25] was 100% and the Activity [26] was 100%.
